Here are results for 97 compounds from ChEMBL document CHEMBL4513216, “Probing the Open Global Health Chemical Diversity Library for Multistage-Active Starting Points for Next-Generation Antimalarials” (ACS Infect Dis, 2020).

A short description of this series: Toxicity liver stage against HepG2, at 10uM. The note with it: human, HepG2-A16-CD81EGFP cells; read-out: INHIBITION
Set-up: test concentration 10 uM, cell line HepG2-A16-CD81EGFP. Format: cell-based. Put shortly: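 Uninfected HepG2-A16-CD81EGFP cells, 3 × 10^3 per well, 1536-well, plated on prespotted compound at 10 μM final, parasite-free screening media added to match infected plates; puromycin 10 μM positive, DMSO 0.5% negative; run in parallel with 48 h PbLuc assay at 37 °C, 5% CO2; viability by CellTiter-Glo luminescence, normalized to controls.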
Regarding `c1ccc(CN2CCOC[C@H]2c2nc(-c3ccncc3)c[nH]2)nc1`, the cytotoxicity at 10 µM was -0.501%. In the case of `Cn1ccnc1CN1C[C@@H](F)[C@@H](OCc2nc3cnccc3[nH]2)C1` it was 3.39%; in that of `O=C(NC[C@H]1OC[C@@H](NC(=O)C2CCCC2)[C@@H]1O)c1ccncc1`, 5.45%. As for `Cc1noc(C)c1C(=O)N1CCC2(CC1)CC(Oc1ccccc1)CO2` (configuration not stated), the cytotoxicity at 10 µM was determined as 11.8%. On to `COc1ccc(C2CC(=O)Nc3c2cnn3C)cc1` (configuration not stated), for which the cytotoxicity at 10 µM was 22%.

`CC(C)n1ncc2c1NC(=O)CSC2C(C)(C)C` (configuration not stated): the cytotoxicity at 10 µM worked out at 4.47%. For `Cc1ccoc1C(=O)N1CC[C@H]2OCC[C@@]2(COCc2ccncc2)C1`, the cytotoxicity at 10 µM is 5.71%. The figure for `CN1CC(Oc2ccccc2)=NC(SCC(=O)Nc2ccccc2Cl)=N1` is -9.19%; for `Cc1nn(C)c2c(=O)n(CC(=O)Nc3cc(Cl)cc(Cl)c3)nnc12` it is 0.976%; for `Cc1cc2c(cc1C)OC1(C=C2)CCN(CC(=O)N2CCOCC2)CC1` it is -10.4%. In the case of `COCCCNC(=O)C(C)n1nc(-c2ccco2)cc(N)c1=O` (configuration not stated), the cytotoxicity at 10 µM was 0.152%. On to `CCN(Cc1ccncc1)c1cc(C2CCN2C(C)=O)nc(C)n1` (configuration not stated), for which the cytotoxicity at 10 µM came out at 5.25%. Consider `Cc1ccc(N2CC(c3nccc(C)n3)C2)nn1`, for which the cytotoxicity at 10 µM is 8.82%. For `CNc1cc(C)nc(C2COCCN2CCc2ccc(F)cc2)n1` (configuration not stated), the cytotoxicity at 10 µM is 3.68%. As for `Cc1nc(CN2CCCC(c3nc(C)n4c(C)c(C)sc34)C2)co1` (configuration not stated), the cytotoxicity at 10 µM was -21.7%. `O[C@H]1CN(Cc2ccc3c(c2)OCCO3)CC[C@@]12CCCO2`: the cytotoxicity at 10 µM is -2.92%. For `Cc1nc(C2CCCN2C(=O)Cc2ccc(F)cc2)ncc1C(N)=O` (configuration not stated), the cytotoxicity at 10 µM is -18.2%. Consider `Cc1cccc(C)c1NC(=O)c1n[nH]c(-n2cnnc2)n1`, for which the cytotoxicity at 10 µM is -10.6%. With `CS(=O)(=O)N1CCCC(Cc2ccnc3ccncc23)CC1` (configuration not stated), the cytotoxicity at 10 µM was -12.8%.

Regarding `Cn1cc(C(=O)N2CCCC(c3cc(O)n(C)n3)C2)cn1` (configuration not stated), the cytotoxicity at 10 µM is -21.6%. Consider `Cc1nc(CNC(=O)NC2CC(C)(C)OC2(C)C)sc1C` (configuration not stated), for which the cytotoxicity at 10 µM was -3.77%. In the case of `N#CCCN(CCC#N)C(=O)COC1CCCCC1` it was 0.631%. In the case of `CCS(=O)(=O)CC(=O)Nc1cc(-c2cccc(F)c2F)n[nH]1` it was 10.7%. `CCSc1cc(C(=O)N(CC(F)F)C(C)C)ccn1`: the cytotoxicity at 10 µM was 4.64%. In the case of `O=C(NCc1ccc(Br)cc1F)C1(O)CCSCC1`, the cytotoxicity at 10 µM worked out at 6.4%. On to `CN(C(=O)c1ccncc1Cl)c1ccccc1S(C)(=O)=O`, for which the cytotoxicity at 10 µM came to 17.6%. Turning to `COc1ccc2c(c1)CCCN2Cc1nc(C)c(C)o1`, the cytotoxicity at 10 µM worked out at 4.74%. As to `COC(=O)C(O)C1CCN(CCc2ccc(C)cc2)CC1` (configuration not stated), the cytotoxicity at 10 µM amounted to 15.2%. `Cc1ncc2c(n1)CN(Cc1cccc3c1OCCO3)CC2`: the cytotoxicity at 10 µM is -1.31%. As for `COc1ccc(C(C)NC(=O)Nc2nnc(C)s2)cc1OC` (configuration not stated), the cytotoxicity at 10 µM stood at 9.67%. `C1CC(NCC2CC2)CN(Cc2noc(C3CC3)n2)C1` (configuration not stated): the cytotoxicity at 10 µM was -3.09%. Turning to `COCCN(C)C(=O)Nc1ccc2c(ccn2CC(=O)N(C)C)c1`, the cytotoxicity at 10 µM is 6.71%. Regarding `Cn1cc(C(O)CNC(=O)c2cc(Br)ccc2Cl)cn1` (configuration not stated), the cytotoxicity at 10 µM turned out to be 2.06%. Consider `CCN(C(=O)NCCc1ccc(C)cc1C)C(C)CS(C)(=O)=O` (configuration not stated), for which the cytotoxicity at 10 µM is 11.3%. As for `Cc1nc2cc(C(=O)N(CCN(C)C)CCN(C)C)ccc2n1C`, the cytotoxicity at 10 µM was -9.01%.

Turning to `Cc1nn(CCC#N)c(C)c1CCC(=O)N(C)Cc1ccsc1`, the cytotoxicity at 10 µM is -3.57%.

With `CN(C)C(=O)C1CCN(Cn2ccc(-c3ccc(F)cc3)n2)CC1`, the cytotoxicity at 10 µM is 6.19%.

As for `O=C(NCCCNc1ccccn1)NCC1CCS(=O)(=O)C1` (configuration not stated), the cytotoxicity at 10 µM amounted to 16%. Consider `Cc1noc(C)c1C(=O)N1CCCN(C)c2ccc(Cl)cc21`, for which the cytotoxicity at 10 µM was found to be 4.61%.

As to `COCc1noc(-c2cc(Cl)c3c(c2)OCCCO3)n1`, the cytotoxicity at 10 µM stood at 0.174%. For `CN(CCCNC(=O)C1CCCN(C(N)=O)C1)S(C)(=O)=O` (configuration not stated), the cytotoxicity at 10 µM is -4.76%. Consider `CC(CO)NC(=O)c1ccc(NCc2ccccc2)cc1` (configuration not stated), for which the cytotoxicity at 10 µM is -6.63%.

As for `CCC(NC(=O)NCC(=O)NC(C)C)c1cc(F)ccc1F` (configuration not stated), the cytotoxicity at 10 µM turned out to be 0.447%. With `CCCOc1cc(F)ccc1NC(=O)NCc1noc(C)n1`, the cytotoxicity at 10 µM was found to be 7.83%. The figure for `COCCCn1ccc(NCc2ccc(NC(C)=O)cc2)n1` is 2.33%; for `Cc1nc(C)c(COc2ccc(S(=O)(=O)N(C)C)cc2)s1` it is -0.242%. On to `O=C1CCC(C(=O)Nc2cnn(-c3ccccc3Cl)c2)N1` (configuration not stated), for which the cytotoxicity at 10 µM was -7.41%.

Regarding `O=C(OCc1cc(=O)n2cc(Br)ccc2n1)c1ccc2c(c1)OCO2`, the cytotoxicity at 10 µM is -7.37%. Consider `Cc1ccc(OCC(=O)N(C)Cc2cccc(F)c2)cn1`, for which the cytotoxicity at 10 µM was found to be 27.6%. On to `COc1ccc(NC(=O)CNc2cccc3c2CCCC3)c(OC)c1`, for which the cytotoxicity at 10 µM stood at 16.5%. Take `Cn1c(N2CCOCC2)nc2cc(C(=O)N3CC(O)CO3)ccc21` (configuration not stated): the cytotoxicity at 10 µM came out at 18.5%.

On to `Cn1cc(Cl)cc1C(=O)N1CCC2(CCCN(CC3CCC3)C2=O)C1` (configuration not stated), for which the cytotoxicity at 10 µM was 0.407%.

`CCCc1nc(CN(CC)C(=O)c2ccc(S(C)(=O)=O)cc2)no1`: the cytotoxicity at 10 µM is -5.03%. Take `CSCCc1c(-c2ccccc2)ncn1[C@H]1C[C@@H](C(=O)O)N(C)C1`: the cytotoxicity at 10 µM worked out at 0.471%. For `CC(C)Cn1cncc1CNC(=O)c1cccc(-n2cnnc2)c1`, the cytotoxicity at 10 µM was -5.54%.

Take `NC(=O)c1csc(N2C[C@@H](CN3CCC(O)CC3)[C@@H](CO)C2)n1`: the cytotoxicity at 10 µM turned out to be 0.984%. In the case of `CN(CC(=O)N1CCOCC(CO)C1)Cc1ccccn1` (configuration not stated), the cytotoxicity at 10 µM worked out at 0.382%. In the case of `CCc1nc2c(c(NC3CC3)n1)CCN(C(=O)Cc1nonc1C)CC2` it was 2.8%; in that of `Cc1nc(CC(=O)N2CCCC[C@H](N(C)C)C2)cs1`, 8.27%; in that of `Cc1cc(-n2nc(C3CC3)nc2-c2csnn2)ccn1`, 6.37%. Take `COc1cc(OC)nc(N2CCC3(CC2)OCCCC3O)n1` (configuration not stated): the cytotoxicity at 10 µM was 2.67%.

Turning to `O=C(c1cccc2ccnn12)N1CCC[C@H]1CN1CCCC1`, the cytotoxicity at 10 µM is -144%. As for `Cc1cc(C)cc(CN2CCN(C(=O)CCc3n[nH]c(C)n3)CC2=O)c1`, the cytotoxicity at 10 µM was 0.108%. Turning to `CCCc1cc(NCc2noc(COC)n2)n2nccc2n1`, the cytotoxicity at 10 µM is 6.48%. In the case of `COC1CCN(S(=O)(=O)N2CC[C@@](O)(C3CCC3)[C@H](C)C2)CC1`, the cytotoxicity at 10 µM turned out to be 6.8%. In the case of `CCn1ncnc1C1CC(=O)NCc2nc(N)sc21` (configuration not stated) it was -4.78%.

For `c1ccc(Oc2ncccc2CNCc2ccccn2)cc1`, the cytotoxicity at 10 µM was -8.04%.

Turning to `CN(Cc1cccc2ncccc12)C(=O)CCC(F)(F)F`, the cytotoxicity at 10 µM was -3.05%. Consider `Cc1nn2c(N3CCCC(C#N)C3)cc(-c3ccccc3)nc2c1C` (configuration not stated), for which the cytotoxicity at 10 µM is -0.828%. As for `Cc1cc(Cc2ccc(S(=O)(=O)N3CCOCC3)cc2)c(=O)[nH]n1`, the cytotoxicity at 10 µM was -13.1%. In the case of `CCCNCc1ccc(-c2cc(N)nc3[nH]ccc23)cc1` it was 19.8%; in that of `Cc1cc(C(=O)N2CCc3[nH]nc(-c4ccc5c(c4)OCO5)c3C2)no1`, -137%. Regarding `Cc1nn(CCn2ccnc2-c2cc3n(n2)CCCNC3)c(C)c1Cl`, the cytotoxicity at 10 µM was -8.52%. Regarding `O=C(CCc1ccsc1)N1CCC(Cc2ccc(CO)cc2)C1` (configuration not stated), the cytotoxicity at 10 µM amounted to 14.7%.

For `O=C(NCCCc1ccncc1)C1CCCN(Cc2ccco2)C1` (configuration not stated), the cytotoxicity at 10 µM came to 20.1%. In the case of `CC(NC(=O)NCCNc1ccccn1)c1cccs1` (configuration not stated), the cytotoxicity at 10 µM stood at 1.48%.

For `CC(C)c1nc(CN2CCCC2Cn2cccn2)no1` (configuration not stated), the cytotoxicity at 10 µM is -0.121%.

With `CCc1csc(C2CCCN(C(=O)c3ccco3)C2)n1` (configuration not stated), the cytotoxicity at 10 µM worked out at 2.56%. Turning to `CCc1noc(CN2CCN(c3nccs3)CC2)n1`, the cytotoxicity at 10 µM was -1.46%. On to `O=C(CNc1cc(F)ccc1OCC1CCCO1)N1CCOCC1` (configuration not stated), for which the cytotoxicity at 10 µM is -12.6%.

For the compound `CCc1ncncc1C(=O)N1CCCN(Cc2ccccc2C)CC1`, the cytotoxicity at 10 µM turned out to be 0.977%.

Regarding `O=C(COCc1ccco1)Nc1cc(C(F)(F)F)c[nH]c1=O`, the cytotoxicity at 10 µM is -2.57%. As for `CCNc1cc2c(nn1)CCN(C(=O)c1ccc(-n3cnnc3)cc1)C2`, the cytotoxicity at 10 µM is -3.51%. With `COc1c(C2CCCN2CC(=O)NCc2ccccn2)c(C)nn1C` (configuration not stated), the cytotoxicity at 10 µM is -0.671%.

For `CC(C)Sc1ncccc1C(=O)NCc1cccc(N(C)C)c1`, the cytotoxicity at 10 µM was -3.42%.

Turning to `COCc1nc(C(=O)N2CCCC(n3ccnc3C(C)C)C2)cs1` (configuration not stated), the cytotoxicity at 10 µM was -30.8%. The figure for `CCC(O)CN1CCN(C(=O)c2sccc2C2CC2)CC1` (configuration not stated) is -14.6%; for `CCc1nc(C2CCCN(C(=O)c3cccc(C(N)=O)c3)C2)no1` (configuration not stated) it is -22.2%. On to `CC(C)c1nccn1C1CCCN(C(=O)c2ccc3[nH]cnc3c2)C1` (configuration not stated), for which the cytotoxicity at 10 µM was -8.24%. In the case of `O=C(CCc1ccc2c(c1)OCO2)N1CCCC(n2cccn2)C1` (configuration not stated) it was -15.8%.

`CCN(Cc1nc2c(cnn2C)c(=O)[nH]1)Cc1ccccc1C`: the cytotoxicity at 10 µM is -10.2%. In the case of `Cc1noc(C)c1C(=O)NCC(C)N(C)C` (configuration not stated) it was -8.4%; in that of `CN1CCN(C[C@@H]2OC[C@H]3CN(Cc4cccc(F)c4)CC[C@H]32)CC1`, -10.3%. In the case of `CS(=O)(=O)N1CCOCC2(CCN(C(=O)c3ccncc3)CC2)C1` it was 2.78%; in that of `COc1ccc(CN2CCn3cc(CNC(=O)C4CCC4)nc3C2)cc1`, 5.42%; in that of `O=C(c1ccccn1)N1CCn2cnc(COCC3CC3)c2C1`, 11.4%.

As for `CNC(=O)[C@H]1C[C@H]2CN(C(=O)NCCc3ccccc3)C[C@@H]1O2`, the cytotoxicity at 10 µM was 2.89%.
